Compound activity (PubChem BioAssay)
Sampled rows, rich in hits. Any-hit rate of the full collection: about 5.8%.
IDH1 mut inh: inhibitors of IDH1 R132H reductase, primary screen, biochemical, plate reader, single point; inhibition, % at 10 µM; Isocitrate dehydrogenase [NADP] cytoplasmic (Homo sapiens), O75874; 70,000 tested, 0.18% active; diaphorase/resazurin fluorescence, 60 min; AID 624101, 2012; in the data active means inhibition above about 34%; inconclusive means no clear call, values can overlap the other calls; inactive means below about 11%;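 further: 0% = DMSO and 100% = no enzyme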
T cruzi growth-1: T. cruzi intracellular proliferation inhibitors, primary screen, cell-based, beta-gal Tulahuen parasites, NIH3T3 host, luminescence; T. cruzi beta-gal in NIH3T3, GalScreen luminescence, 90 h; inhibition, % at 8.34 µM; 77,000 tested, 5.9% active; AID 624255, 2012;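 active means mean inhibition above about 93%, with at least 55% of replicates each passing it, limit read from the data, passing the limit was not always enough; inconclusive means only one of those two conditions holds; inactive means neither condition holds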
Pf Dd2 growth: P. falciparum Dd2 growth inhibitors, primary screen, SYBR Green fluorescence, single dose replicates; 72 h; stronger effect = lower value; activity change, % at 10 µM; 94,000 tested, 2.3% active; in the data active means activity change below about -80%; inconclusive means no clear call, values can overlap the other calls
KDM4C inh: inhibitors of GASC-1 (KDM4C) histone demethylase, primary screen, biochemical, single concentration HTS; Lysine-specific demethylase 4C (Homo sapiens), Q9H3R0; GST-KDM4C 2-372, H3K9me3 peptide, LANCE TR-FRET; inhibition, % at 12.5 µM; 96,000 tested, 0.15% active;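 active means mean replicate inhibition above about 25%, with at least 55% of replicates also reaching it, limit read from the data, passing the limit was not always enough; inconclusive means only one of those two conditions met; inactive means neither condition met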
Target sequence (Q9H3R0 2-372 limits assumed): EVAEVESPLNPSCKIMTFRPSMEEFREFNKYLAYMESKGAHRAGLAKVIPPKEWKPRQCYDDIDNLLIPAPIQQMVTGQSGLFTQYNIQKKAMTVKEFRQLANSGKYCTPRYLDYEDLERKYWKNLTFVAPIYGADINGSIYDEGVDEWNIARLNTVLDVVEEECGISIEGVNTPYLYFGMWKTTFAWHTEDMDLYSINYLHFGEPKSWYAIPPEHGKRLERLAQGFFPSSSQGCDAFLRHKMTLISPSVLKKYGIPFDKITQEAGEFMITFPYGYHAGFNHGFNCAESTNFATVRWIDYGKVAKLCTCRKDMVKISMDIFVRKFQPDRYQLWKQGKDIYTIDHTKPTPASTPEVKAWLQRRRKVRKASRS
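Assay system: GST-GASC-1 enzyme fragment 2-372 | Amount: 10 nM enzyme | Medium: HEPES buffer, pH 7.5, plus ascorbate | Reagent: H3K9me3 peptide substrate, Fe(II), 2-oxoglutarate | Doses: Single-point compound screen | Incubation: 30 min demethylation and 1 h detection at room temperature | Measured by: LANCE TR-FRET, excitation 340 nm, emissions 618 and 671 nm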
T cruzi growth-2: T. cruzi intracellular proliferation inhibitors, confirmation, cell-based, NIH3T3 host, beta-gal parasite, luminescence, cherry-pick; shares compounds with T cruzi growth-1; T. cruzi beta-gal in NIH3T3, GalScreen luminescence, 90 h; inhibition, % at 8.35 µM; 5,600 tested, 72% active; AID 651739, 2012;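 active means mean replicate inhibition above about 95% and at least 55% of replicates individually reaching it, limit read from the data; inconclusive means only one of the two criteria is met; inactive means neither criterion is met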
T cruzi growth-3: inhibitors of intracellular T. cruzi replication, confirmation, NIH3T3 host cells, beta-gal parasites, cherry-pick, set 2; shares compounds with T cruzi growth-1; T. cruzi beta-gal in NIH3T3, GalScreen luminescence, 90 h; inhibition, % at 2.09 µM; 5,600 tested, 21% active; AID 651740, 2012;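 active means mean inhibition above about 95%, with at least 55% of replicates also reaching it, limit read from the data; inconclusive means meets just one of the two conditions; inactive means meets neither condition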;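 further: plate controls were neutral control median for no effect and positive control median for full effect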
3T3 cytotox: cytotoxicity in mouse NIH/3T3 fibroblasts, confirmation, cytotoxicity control for T. cruzi proliferation inhibitor project, cell-based, cherry-pick, single point; shares compounds with T cruzi growth-1; NIH/3T3 viability, CellTiter-Glo ATP luminescence, 90 h; cytotoxicity (signal decrease), % at 8.35 µM; 5,600 tested, 14% active;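 active means mean signal decrease across replicates above about 35% based on untreated-well scatter, with enough replicates individually passing, limit read from the data; inconclusive means no rule stated though some were filed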;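 further: 0% = median of neutral control wells and 100% = median of positive control wells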
NIH3T3 tox 2: NIH/3T3 fibroblast cytotoxicity, confirmation, cytotoxicity control, cell-based, cherry-pick, single point, set 2; shares compounds with T cruzi growth-1; NIH/3T3 viability, CellTiter-Glo ATP luminescence, 90 h; inhibition, % at 24.9 µM; 5,600 tested, 56% active; AID 651744, 2012;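 active means mean loss of cell viability signal at or above a set limit, and enough replicates individually reaching it; inconclusive means meets only the mean limit or only the replicate share; inactive means meets neither condition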;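 further: 0% = median of neutral control wells and 100% = median of positive control wells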
* marks the source's active call; other numbers are inactive results; ? = inconclusive; nt = not tested or not shown.

SMILES | IDH1 mut inh | T cruzi growth-1 | Pf Dd2 growth | KDM4C inh | T cruzi growth-2 | T cruzi growth-3 | 3T3 cytotox | NIH3T3 tox 2
C[C@@H]1CN([C@@H](C)CO)C(=O)c2cc(/C=C/c3ccccc3)cnc2O[C@H]1CN(C)Cc1ccncc1 | 1 | 120* | -27 | -1 | 114* | 92 | 22 | 19
COc1ccc(S(=O)(=O)N(C)C[C@H]2OCCCC[C@@H](C)Oc3ccc(NC(=O)Nc4cccc5ccccc45)cc3C(=O)N([C@@H](C)CO)C[C@@H]2C)cc1 | 0 | 79 | -70 | -5 | nt | nt | nt | nt
CN(C)C(=O)c1cccc(-c2ccc([C@H]3[C@H](CO)N4CCCCN(C(=O)C5CCC5)C[C@@H]34)cc2)c1 | nt | 102* | 6 | -1 | 99* | ? | 10 | 11
COC(=O)c1c(NC(=S)N2CCN(Cc3c(C)nn(C)c3C)CC2)sc2c1CCC(C)C2 (stereo not given) | 0 | nt | nt | nt | nt | nt | nt | nt
CCOC(=O)C1=C(C)NC(c2ccccc2)=C(C(=O)OCc2ccc([N+](=O)[O-])cc2)C1C#Cc1ccccc1 (stereo not given) | 1 | nt | nt | nt | nt | nt | nt | nt
CC(C)=CCc1c(O)c(CC=C(C)C)c2c(c1O)C(=O)CC(c1ccc(O)cc1O)O2 (stereo not given) | 0 | nt | nt | nt | nt | nt | nt | nt
CCCNC(=O)N1[C@H](CO)[C@@H](c2ccccc2)[C@H]1CNC(=O)c1cccc(F)c1 | nt | -15 | -54 | -4 | nt | nt | nt | nt
C[C@@H]1CN([C@@H](C)CO)C(=O)c2cc(C3=CCCCC3)cnc2O[C@H]1CN(C)C(=O)Cc1ccccc1 | 0 | ? | -4 | 2 | 75 | 55 | 32 | 64*
C[C@H]1CN([C@@H](C)CO)C(=O)c2cc(NS(=O)(=O)c3cn(C)cn3)ccc2O[C@@H]1CN(C)Cc1ccc(C(=O)Nc2ccccc2N)cc1 | 0 | ? | 22 | -1 | 65 | 8 | 6 | -8
O=C(COc1ccc(Cl)cc1C1C2=C(CCCC2=O)NC2=C1C(=O)CCC2)Nc1ccc(Cl)cc1 | 0 | nt | nt | nt | nt | nt | nt | nt
C[C@H](CO)N1C[C@H](C)[C@H](CN(C)Cc2ccc(C(=O)Nc3ccccc3N)cc2)Oc2c(NC(=O)Nc3ccc(F)cc3)cccc2C1=O | 1 | nt | -79 | 1 | nt | nt | nt | nt
C[C@@H]1CN([C@H](C)CO)S(=O)(=O)c2ccc(C#CC3CCCC3)cc2O[C@H]1CN(C)C(=O)Cc1ccccc1 | -5 | 113* | ? | 1 | 106* | 68 | 3 | 105*
Cc1cccc(NC(=O)C(Cc2ccccc2)N2C(=O)c3cc(Cl)c(Cl)cc3C2=O)c1 (stereo not given) | 0 | nt | nt | nt | nt | nt | nt | nt
COc1ccc(NC(=O)N2CC3(C2)CN(C(=O)C2CCC2)[C@@H](CO)c2c3c3ccc(OC)cc3n2C)cc1 | nt | nt | -29 | 1 | nt | nt | nt | nt
Nc1ncnc2c1[nH]c(=S)n2CCOc1cccc2ccccc12 | 1 | nt | nt | nt | nt | nt | nt | nt
CSc1ccccc1NC(=O)Cn1c(-c2nonc2N)nc2ccccc21 | 0 | nt | nt | nt | nt | nt | nt | nt
Cc1cc(C)cc(N(C(C)C(=O)Nc2cccc3ccccc23)S(C)(=O)=O)c1 (stereo not given) | 0 | nt | nt | nt | nt | nt | nt | nt
COc1ccc(Cl)cc1NC(=O)CC(C(=O)O)N1CCNCC1 (stereo not given) | 2 | nt | nt | nt | nt | nt | nt | nt
O=C(Nc1cccc(F)c1)N[C@@H]1CC[C@H](CCNS(=O)(=O)c2cccc(Cl)c2)O[C@H]1CO | -1 | 115* | -88* | -2 | -27 | -10 | -20 | -8
Cc1ccc(C(=O)O)cc1NC(=O)COc1ccc(C(C)(C)C)cc1 | 0 | nt | nt | nt | nt | nt | nt | nt
Cc1ccc(-n2c(C)nnc2SCC(=O)Nc2cccc(C)c2C)cc1 | 0 | nt | nt | nt | nt | nt | nt | nt
COc1ccc(CN(C)C[C@@H]2Oc3ccc(NS(=O)(=O)c4ccc(OC)cc4)cc3CC(=O)N([C@H](C)CO)C[C@H]2C)cc1 | -2 | 105* | -8 | -1 | 103* | 81 | 6 | 20
O=C(C[C@@H]1CC[C@@H]2[C@H](COC[C@@H](O)CN2Cc2nccs2)O1)N1CCC(Cc2ccccc2)CC1 | nt | 165* | nt | 0 | 84 | 32 | 18 | 18
COc1ccc(NC(=O)Nc2ccc3c(c2)C(=O)N([C@@H](C)CO)C[C@@H](C)[C@@H](CN(C)Cc2ccc(-c4ccccc4)cc2)O3)cc1 | 2 | 100* | 21 | -3 | 104* | 108* | 55* | 84*
COc1cc(NC(=O)Cn2nc(C(F)(F)F)c(Cl)c2C)cc([N+](=O)[O-])c1 | 0 | nt | nt | nt | nt | nt | nt | nt
C[C@H](CO)N1C[C@H](C)[C@@H](CN(C)Cc2ccc(-c3ccccc3)cc2)Oc2c(NC(=O)c3ccncc3)cccc2C1=O | nt | 102* | -28 | 1 | 105* | 98* | 49* | 36*
COc1ccccc1CC(=O)Nc1cc(Cl)ccc1C(=O)O | -1 | nt | nt | nt | nt | nt | nt | nt
CS(=O)(=O)Nc1ccc2c(c1)[C@H]1C[C@@H](CC(=O)NCc3ccncc3)O[C@@H](CO)[C@H]1O2 | 0 | 107* | 19 | 1 | -2 | -12 | -3 | -4
C[C@H]1CCCCO[C@@H](CN(C)C(=O)Nc2ccc(C(F)(F)F)cc2)[C@@H](C)CN([C@@H](C)CO)C(=O)c2cc(NC(=O)Nc3ccc(F)cc3)ccc2O1 | 0 | 114* | 3 | 1 | 108* | 106* | -24 | -10
Cc1ccc(S(=O)(=O)Nc2ccc3c(c2)C(=O)N([C@H](C)CO)C[C@@H](C)[C@@H](CN(C)S(=O)(=O)c2ccc(C)cc2)OCCCC[C@@H](C)O3)cc1 | nt | 93 | -79 | -2 | nt | nt | nt | nt
